HTR1E agonist: agonists of human 5-HT1E serotonin receptor | CHO 5-HT1E Ga15 NFAT-bla reporter, FRET; 0% DMSO wells, 100% control agonist wells | activation, % at 6 µM | actives 0.69% (n = 65,000) | AID 574;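 active means activation above a set limit, the screen-wide mean activation plus 3 SD, cut at about 8.5% in these data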;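 further: 100% = positive control agonist at 1 µM giving full maximal response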
S1P3 ag: agonists of human S1P3 receptor | actives 0.1% (n = 60,000) | activation, % at 4.5 µM | AID 373 | S1P3 NFAT-BLA reporter cells, agonism, FRET ratio; relative to 1 µM S1P, basal subtracted;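 active means activation above the screen-wide mean plus 3 SD, cut at about 4.5% in these data, passing the limit was not always enough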
Target sequence (Q99500 whole entry, looked up): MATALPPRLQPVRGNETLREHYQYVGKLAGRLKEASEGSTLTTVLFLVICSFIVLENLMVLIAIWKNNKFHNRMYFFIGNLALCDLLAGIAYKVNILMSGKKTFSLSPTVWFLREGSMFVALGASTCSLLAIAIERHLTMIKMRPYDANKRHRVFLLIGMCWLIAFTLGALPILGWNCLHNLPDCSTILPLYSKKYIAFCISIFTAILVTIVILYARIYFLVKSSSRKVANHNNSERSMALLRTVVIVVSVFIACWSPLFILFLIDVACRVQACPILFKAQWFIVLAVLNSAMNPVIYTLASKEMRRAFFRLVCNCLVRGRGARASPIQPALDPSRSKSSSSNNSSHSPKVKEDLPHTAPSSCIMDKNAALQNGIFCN
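Benchmarks: high control 1 µM S1P / System: stable CHO line with human S1P3, Gα16, NFAT-BLA reporter / Dosing: single compound concentration, 4.5 µM final / Timing: 4 h compound at 37 °C, 2 h substrate at RT / Measured by: FRET β-lactamase substrate fluorescence, excitation 405 nm, 460/535 nm emission ratio, background-subtracted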
HTR1A agonist: agonists of human 5-HT1a serotonin receptor. P08908. CHO 5-HT1a Ga15 NFAT-bla reporter, FRET ratio; 0% basal, 100% maximal reference agonist. activation, % at 10 µM. actives 0.56% (n = 65,000);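 active means activation above the screen-wide mean activation plus 3 SD, cut at about 19% in these data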;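 further: 0% = DMSO wells and 100% = 5-CT at EC100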
S1P1 ag pot: agonists and agonism potentiators of human S1P1 receptor | P21453 | S1P1 CRE-bla cells, forskolin, beta-lactamase FRET, potentiator mode; S1P1 agonist co-added at EC20, 2 nM; 100% = saturating reference agonist, 0% = basal | activation, % at 9.5 µM | actives 0.57% (n = 56,000) | AID 449;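 active means activation above a cutoff set at the mean activation of all tested compounds plus 3 SD, cut at about 54% in these data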;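 further: forskolin at 4 µM as EC80 and the EC20 agonist is SEW2871; 100% = SEW2871 at its EC100 plus forskolin at EC80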
HTR1E antagonist: blocks the human 5-HT1E serotonin receptor | CHO 5-HT1E Ga15 NFAT-bla reporter, FRET, antagonist | inhibition, % at 6 µM | actives 0.99% (n = 65,000) | P28566;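 active means inhibition above a set limit, the mean inhibition across every tested compound plus 3 SD, cut at about 29% in these data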;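 further: signal is the 460 over 535 nm emission ratio of beta-lactamase substrate; 0% = agonist plus DMSO wells and 100% = wells without agonist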
5HT1a antag: blocks the human serotonin 5-HT1a receptor; AID 612; CHO 5-HT1a Ga15 NFAT-bla reporter, antagonist mode; inhibition, % at 10 µM; P08908; actives 0.68% (n = 62,000);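 active means inhibition above the mean of all tested compounds plus 3 SD, cut at about 43% in these data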;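 further: receptor stimulated by 5-CT agonist at 100 nM near EC80; beta-lactamase reporter measured by ratiometric fluorescence of a cleavable substrate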
Starred values were filed as active, the others as inactive; x = no result shown. The list is not random: actives were taken first. Their share in the collection is about 3%.

SMILES | HTR1E agonist | S1P3 ag | HTR1A agonist | S1P1 ag pot | HTR1E antagonist | 5HT1a antag
CCN1CCCC1CNC(=O)c1nn(-c2ccc(C)cc2)c(=O)c2c1c1ccccc1n2C (stereo not given) | 37.1* | -0.5 | -0.2 | -8.0 | -6.7 | -10.9
c1ccc2[nH]c(CSc3ncnc4c3oc3ccccc34)nc2c1 | 0.4 | 1.3 | 0.3 | 43.9 | 38.0* | 20.6
CCOC(=O)N1CCC(Nc2c(N3CCN(c4cc(Cl)ccc4C)CC3)c(=O)c2=O)CC1 | 0.8 | -0.9 | 64.5* | -2.1 | 8.0 | -4.9
c1ccc(Cc2nc(-c3ccccn3)no2)cc1 | -0.6 | -1.2 | 1.3 | -18.3 | 3.3 | -4.7
CCOC(=O)c1c(NC(=O)c2nn(CC)cc2Br)c(C#N)nn1-c1ccccc1 | 0.0 | -1.5 | 1.7 | -25.4 | 17.5 | 4.5
N=c1n(CCN2CCOCC2)c2ccccc2n1CC(O)COc1ccccc1 (stereo not given) | 0.0 | 0.5 | -1.3 | -26.6 | -0.1 | 0.9
COc1cc(C(=O)N2CCN(c3cccc(C)c3C)CC2)cc(OC)c1OC | 0.5 | -2.1 | -1.7 | 1.6 | 50.1* | 21.0
CN(C)c1cc(-c2ccccc2)nc(N)n1 | 0.6 | 0.3 | 1.9 | -9.9 | -7.8 | 0.0
Clc1ccc(CCNc2ncnc3nc[nH]c23)cc1 | 0.2 | -1.6 | 2.8 | 85.1* | -2.9 | 6.2
CC(C)CCN(C(=O)CNC(=O)c1ccco1)C(C(=O)NC1CCCCC1)c1ccco1 (stereo not given) | 0.0 | 0.9 | -3.9 | -15.5 | -5.0 | 11.5
COc1cccc(N2CCN(c3ncnc4c3[nH]c3ccc(F)cc34)CC2C)c1 (stereo not given) | -1.5 | -8.3 | -1.9 | 115.2* | 104.2* | x
COCCN(C(=O)c1ccccc1)c1nnc(-c2cccnc2)s1 | 0.5 | -0.4 | -2.7 | 62.2* | -7.1 | -1.4
Nc1nonc1-c1nc2ccccc2n1CC(=O)N1CCCCC1 | -0.1 | 0.2 | 0.0 | 15.3 | 5.2 | 6.7
Nc1nonc1/C(=N/O)N1CCN(CCO)CC1 | 0.4 | -1.3 | -1.7 | -6.8 | -18.2 | 0.7
O=c1c2ccccc2nc(SCc2nc(-c3ccccc3)no2)n1-c1ccc(F)cc1 | 0.3 | -2.0 | 20.4* | 3.2 | -1.6 | 12.9
CCN(C(=O)c1c(OC)cccc1OC)c1nnc(-c2cccnc2)s1 | 0.0 | 1.1 | 0.3 | -3.9 | -3.0 | -3.2
CC(=O)c1c(C(C)=O)c(C)n(NC(=O)c2ccncc2)c1C | 0.2 | -2.8 | -0.6 | 1.7 | -6.0 | x
CCN1CCN(CC(=O)Nc2cccc(C)c2)C(=O)C1=O | 0.2 | -0.9 | 1.3 | -16.5 | 5.2 | -6.1
CCN(CC)C(=O)CSc1ccccc1N | -0.6 | -0.8 | 19.9* | x | -7.9 | -4.8
O=C(CSc1ncccc1-c1nc2ccccc2[nH]1)N1CCN(c2ccccc2F)CC1 | 8.7* | -0.1 | 3.3 | 4.8 | 6.3 | 18.5
Cc1c(C(=O)OCC2CCCO2)[nH]c2c1C(=O)CC(c1ccco1)C2 (stereo not given) | -0.6 | -0.3 | -5.2 | 2.3 | 8.7 | 15.3
CC(C)CC(=O)N1CCN(Cc2cccc(F)c2)CC1 | 0.8 | -1.1 | -0.4 | -9.9 | 8.4 | 1.0
CCc1nn(C(C)C(=O)NCCN2CCN(c3cccc(C)c3C)CC2)c(=O)c2cc3occc3n12 (stereo not given) | 62.1* | -0.5 | 10.6 | 19.0 | -5.7 | 40.5
Cc1cccc(NC(=O)CCNS(=O)(=O)c2cccc3nsnc23)c1 | 38.2* | x | 0.1 | x | -6.1 | -5.2
COc1cc2c(cc1OC)/C(=C/C(=O)N1CCOCC1)NC(C)(C)C2 | 0.4 | -0.3 | -0.6 | -21.9 | 29.8* | -0.4
CCOC(=O)c1c(NC(=O)CSc2nnc(CNC(=O)c3ccco3)n2C)sc2c1CCC2 | 0.9 | x | 4.2 | x | 7.6 | -0.6
CC(=O)c1sc(NC(=O)C=C(C)C)nc1C | -0.3 | -0.6 | 1.6 | x | -9.3 | -9.7
CC(C)CCNC(=O)Cn1c(=O)oc2cc(S(=O)(=O)N3CCc4ccccc43)ccc21 | -1.0 | -1.0 | 1.3 | 10.5 | 34.9* | 30.4
